RORA act = activators of human nuclear receptor RORA | AID 560 | activation, % at 10 µM | 1.5% of 65,000 active | P35398 | CHO-K1 Gal4-RORA LBD luciferase reporter, luminescence; percent increase over mock-subtracted basal signal;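 active = activation above the mean of all tested compounds plus 3 SD, cut at about 49% in these data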
Target sequence (P35398 whole entry, looked up, the tested form may be a part): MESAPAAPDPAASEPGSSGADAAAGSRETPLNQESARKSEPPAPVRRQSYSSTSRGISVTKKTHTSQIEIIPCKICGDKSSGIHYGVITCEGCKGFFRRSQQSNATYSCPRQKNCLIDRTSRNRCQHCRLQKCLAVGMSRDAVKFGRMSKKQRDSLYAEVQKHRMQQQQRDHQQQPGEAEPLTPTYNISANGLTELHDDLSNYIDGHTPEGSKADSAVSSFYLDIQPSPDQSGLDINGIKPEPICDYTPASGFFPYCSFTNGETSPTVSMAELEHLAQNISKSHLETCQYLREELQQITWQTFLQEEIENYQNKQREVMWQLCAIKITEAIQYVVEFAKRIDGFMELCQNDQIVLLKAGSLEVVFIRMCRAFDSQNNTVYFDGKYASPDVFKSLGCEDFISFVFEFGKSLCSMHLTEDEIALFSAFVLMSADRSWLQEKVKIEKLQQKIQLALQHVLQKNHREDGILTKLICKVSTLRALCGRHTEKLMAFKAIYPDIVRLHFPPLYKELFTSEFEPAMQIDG
MT1-MMP txn act = MT1-MMP promoter transcription activation; HT1080 MT1-MMP promoter luciferase reporter, luminescence, overnight; active compounds read high; activation factor at 10 µM; 0.16% of 86,000 active;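 active = activation factor of at least 2 for MT1-MMP transcription at 10 µM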
JNK3 inh = inhibitors of human JNK3 kinase; P53779; purified JNK3 kinase activity, HTS; inhibition, % at 8 µM; 0.61% of 60,000 active; AID 746; in the data active = inhibition above about 17%
SF1 activator = activates the human nuclear receptor SF-1; 1.9% of 65,000 active; CHO-K1 Gal4-SF-1 LBD luciferase reporter; % increase over DMSO SF-1-specific signal; Q13285; AID 522; activation, % at 10 µM;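 active = activation above the mean activation of all tested compounds plus 3 SD, cut at about 50% in these data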
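Test system: transient Gal4-SF-1 LBD reporter, CHO-K1; Amount: 4,000 CHO-K1 cells per well; Doses: 10 µM only; Timing: compound exposure 20 h at 37 °C; Signal: luciferase light emission; Read-out basis: percent activation relative to DMSO median and mock-transfected background; Control set: DMSO negative control and −SF1 background wells; Replicates: one test per compound.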
PKA inh = inhibitors of human protein kinase A. P17612. PKA Kemptide phosphorylation, Kinase-Glo ATP luminescence. inhibition, % at 6 µM. 0.1% of 65,000 active. AID 524;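 active = inhibition above the screen-wide mean inhibition plus 3 SD, cut at about 21% in these data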
ROCK2 inh = inhibitors of human Rho kinase 2. O75116. purified ROCK2, Kinase-Glo ATP depletion luminescence. inhibition, % at 6 µM. 0.35% of 60,000 active;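 active = inhibition above the screen-wide mean inhibition plus 3 SD, cut at about 18% in these data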
A number is an active result; 0 = inactive; - = not tested or not shown. Most compounds without a hit are left out; they make up all but 2.5% or so of the library.

SMILES	RORA act	MT1-MMP txn act	JNK3 inh	SF1 activator	PKA inh	ROCK2 inh
CC(C)N1CC=C(c2c[nH]c3ccccc23)CC1	0	0	0	0	0	0
CCN1CCN(Cc2nnnn2C(C)(C)C)CC1	0	0	0	0	66	21
c1ccc2cc3cc4ccccc4cc3cc2c1	-	0	-	-	-	-
Cc1c2ccncc2c(C)c2c1[nH]c1ccccc12	0	-	0	0	46	46
Cn1ncnc2c(=O)n(C)c(=O)nc1-2	0	-	60	0	0	67
CCC(C)(C)n1nnnc1CN1CCC(n2c(C)nc3cc(C(F)(F)F)ccc32)CC1	-	0	-	-	-	-
C=C(CC1(C(C)NP(=O)(c2ccccc2)c2ccccc2)CC1)c1ccccc1 (stereo unspecified)	-	0	-	-	-	-
C1=C(c2c[nH]c3ccccc23)CCNC1	0	0	0	0	21	28
c1ccc2c3c([nH]c2c1)CNCC3	0	0	0	0	0	0
c1ccc2c(c1)[nH]c1cnccc12	0	0	0	0	0	24
Cc1ccc(-n2c(O)c(C=Nc3ccccc3N)c(=O)[nH]c2=O)cc1C	55	0	0	0	0	0
CCCN1[C@H](C(=O)OC)C[C@@H]2CC[C@@H](O)C[C@@H]21	-	0	-	-	-	-

Compound activity: PubChem, several laboratories
